Screens: PubChem, several laboratories
Diaphorase act – activates diaphorase or chemically reduces, flagging diaphorase assay artifacts | Diaphorase/resazurin coupled assay, resorufin fluorescence, 16 min; stronger effect = higher value; 1 = vehicle wells, 0 = NADH-free wells | activation factor at 20 µM | hit rate 0.005% among 190,000 | AID 1229;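 active means diaphorase activity raised at least twofold by the compound at 20 µM; inactive means activation factor below 2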
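Measured by – red resorufin fluorescence at 544/590 nm excitation/emission · Test system – Clostridium kluyveri diaphorase, purified enzyme · Incubation – reaction time 16 min, room temperature · Buffer or medium – 50 mM HEPES pH 7.4 with 4.542 mM MgCl2, 0.005% Tween 20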
PMI act – phosphomannose isomerase (human) activation; activation factor at 20 µM; P34949; hit rate 0.005% among 190,000; purified human PMI, coupled resazurin fluorescence, 20 min; stronger effect = higher value; 1 = vehicle control, 0 substrate-free wells;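 active means activation factor of 2 or more at 20 µM, relative to plate controls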
Target sequence (P34949 whole entry, looked up): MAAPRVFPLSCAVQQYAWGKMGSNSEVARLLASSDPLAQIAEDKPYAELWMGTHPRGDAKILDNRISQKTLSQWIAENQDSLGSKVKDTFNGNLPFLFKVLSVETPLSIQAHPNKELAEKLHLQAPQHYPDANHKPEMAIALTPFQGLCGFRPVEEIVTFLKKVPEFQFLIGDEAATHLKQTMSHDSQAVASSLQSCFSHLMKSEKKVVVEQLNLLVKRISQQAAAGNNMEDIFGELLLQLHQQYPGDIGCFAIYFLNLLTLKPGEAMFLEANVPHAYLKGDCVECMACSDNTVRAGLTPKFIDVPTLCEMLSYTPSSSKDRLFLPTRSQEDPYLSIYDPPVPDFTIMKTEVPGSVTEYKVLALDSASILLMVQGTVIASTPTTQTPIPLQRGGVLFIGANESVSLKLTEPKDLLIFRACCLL
GSH bead fluor – compound fluoresces at 488/530 nm on GSH beads | GSH beads flow cytometry, compound fluorescence 488/530 nm; stronger effect = higher value | fluorescence (KMESF) at 10 µM | hit rate 0.25% among 190,000; in the data active means fluorescence above about 89;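 further: glutathione beads carrying GST-tagged Bcl family fusion proteins plus one bare bead set; values are compound well signal with DMSO vehicle wells as background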
PMI act hi M6P – activators of human phosphomannose isomerase at near-saturating mannose 6-phosphate; activation factor at 20 µM; hit rate 0.34% among 190,000; P34949; coupled PMI enzyme assay, resazurin fluorescence, 20 min; stronger effect = higher value; 1 = untreated enzyme, 0 = substrate-free blank;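 active means activation factor of 2 or more at 20 µM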
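assay system = human phosphomannose isomerase with PGI, G6PDH, diaphorase coupling enzymes | quantity = 15 ng/mL PMI | incubation = enzyme reaction with compound 20 min at room temperature | medium = HEPES pH 7.4 buffer with MgCl2 and Tween-20 | compound dosing = one concentration, 20 µM, in 1% DMSO | measured by = Diaphorase-driven resazurin-to-resorufin fluorescence, excitation 544, emission 590 nm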
NCF1 inh – p47phox (human) inhibition | inhibition, % at 24.7 µM | P14598 | p47phox/p22phox peptide binding, fluorescence polarization, 2 h | hit rate 0.53% among 220,000 | AID 1274;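 active means inhibition above about 30%, limit read from the data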;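 further: 0% = p47phox with labelled peptide and 100% = labelled peptide alone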
Avidin bead fluor – avidin bead compound fluorescence profile | AID 1775 | hit rate 0.38% among 220,000 | fluorescence (KMESF) at 10 µM | Avidin beads, compound fluorescence 488/530 nm, flow cytometry; stronger effect = higher value; in the data active means fluorescence above about 47
Numbers without * were called inactive; . = not tested or not shown. Rows were chosen to be rich in hits. Some 1.4% of all compounds tested hit in one or more screens of this group.

SMILES	Diaphorase act	PMI act	GSH bead fluor	PMI act hi M6P	NCF1 inh	Avidin bead fluor
FC(F)(F)c1cc(N2CCN(Cc3ccccc3)CC2)c2ccccc2n1	.	.	.	.	-16	9
CN(C)c1ccnc2c[cH-]cc12.[Fe].c1ccc(-[c-]2[c-](-c3ccccc3)[c-](-c3ccccc3)[c-](-c3ccccc3)[c-]2-c2ccccc2)cc1 (centres undefined)	.	.	.	.	90*	14
Fc1cccc(Cl)c1Cn1nnc2c(N3CCC4(CC3)OCCO4)ncnc21	1	1	46	1	-9	4
Cc1ccccc1CS(=O)(=O)c1nnc([C@H](Cc2ccccc2)NC(=O)OC(C)(C)C)o1	0.9	1	6	1	0	48*
COc1ccc(N(CC(=O)Nc2cc(C)on2)S(=O)(=O)c2ccc(Cl)cc2)cc1	0.7	0.9	250*	0.9	-8	4
Cc1nc2ccccc2c(=O)n1NC(=O)c1ccccc1[N+](=O)[O-]	1.1	1.1	22	1.1	1	49*
Cc1nonc1C(=O)N/N=C/c1ccc([N+](=O)[O-])o1	0.7	1.3	12	0.8	0	13
COc1ccccc1CCc1nnc(CCC(=O)NCCOc2cccnc2)o1	0.9	0.9	8	1.1	-9	10
CCOc1ccc(/C=N/NC(=O)C(C)N(c2ccc(OC)cc2)S(C)(=O)=O)cc1 (centres undefined)	0.9	0.9	32	0.9	-5	12
COc1cccc(C(=O)C2CCCN(Cc3c(C)n(C)n(-c4ccccc4)c3=O)C2)c1 (centres undefined)	.	.	.	.	-8	4
CCCc1nnc(SCc2ccc(C(=O)OC)o2)n1N	1.2	1	9	1.1	-6	28
O=C(Nc1nc(-c2cccc(Br)c2)cs1)Oc1ccccc1	0.9	1	21	0.9	7	10
O=C1Nc2ccccc2N(O)N1c1ccc(S(=O)(=O)Nc2ccccn2)cc1	0.9	1.2	32	1.1	0	64*
CCN1/C(=C\C=C(C(C)=O)C(C)=O)Sc2ccccc21	1	1	14	1	-42	6
Cc1sc(N)c(C(=O)c2ccccc2)c1C	0.9	1	10	1	-20	248*
Cn1cnnc1Sc1ccc(C(=O)OCC(=O)NCC(F)(F)F)cc1[N+](=O)[O-]	.	.	.	.	-10	7
COc1ccc(N2C(=O)C3CCCN3C2c2cc(OC)c(OC)c(OC)c2)cc1 (centres undefined)	0.8	0.9	19	0.7	35*	7
COCCOC(=O)c1c(C)oc2ccc(OCC=C(C)C)cc12	1	0.9	24	1	-10	48*
Cc1onc(-c2ccccc2Cl)c1C(=O)OCC(=O)c1ccc2c(c1)OCCO2	0.9	1	14	1	-42	16
COc1ccc(OC)c(C(=O)c2coc3ccc(O)cc23)c1	0.8	0.9	88*	0.9	-4	13
Cn1c(=O)[nH]c(=O)c2c1nc(Br)n2C/C=N/Nc1ccccc1	1.1	2*	13	3*	-1	13
C=CCn1c(SCC(=O)Nc2ccc(NC(=O)c3ccco3)c(OC)c2)nnc1-c1ccncc1	0.9	1	38	0.9	94*	6
Cc1cc(C)c(C#N)c(SCCS(=O)(=O)c2ccc(C(C)(C)C)cc2)n1	0.9	0.9	30	1	-7	.
CC(=O)N1CCC2(CC1)NC(=O)N(c1ccccc1)N2	0.8	1.6	11	2.4*	17	4
CC(C)(C)c1ccc(/C=N/Nc2cccc(C(=O)O)c2)cc1	0.9	1.7	16	2*	.	5
SMILES	Diaphorase act	PMI act	GSH bead fluor	PMI act hi M6P	NCF1 inh	Avidin bead fluor
O=C1C=CC(=O)N1CCCCCCN1C(=O)C=CC1=O	1	0.7	13	0.9	6	14
COc1ccc(N=C2S/C(=C\c3ccc(N4CCOCC4)o3)C(=O)N2CCc2c[nH]c3ccccc23)cc1	0.8	0.8	113*	0.7	-70	23
N#CCN1CCN(CC(=O)c2ccc(Br)cc2)CC1	.	.	.	.	-2	6
CN(CCc1ccccc1)Cc1nc(-c2cnccn2)no1	0.8	0.9	12	0.9	-6	12
O=C(O)c1cccc(N/N=C/c2ccc(-c3ccccc3)cc2)c1	0.8	1.7	20	2.7*	-11	6
CC1=NN(C(=O)c2ccco2)C(O)(c2ccccc2)C1 (centres undefined)	.	.	.	.	0	10
CC(C)CC(=O)Nc1cccc(C(C)O)c1 (centres undefined)	0.8	0.9	9	0.9	-5	173*
O=C(O)c1cc2ncc(CCO)cn2n1	0.9	1.1	12	1	-4	12
Cc1cc(C)nc(Nc2ccc(C)c([N+](=O)[O-])c2)n1	0.9	1	14	0.9	-5	10
COc1ccc(CNC(=O)CCSCc2cccc(Cl)c2)cc1	0.8	0.9	16	0.9	0	92*
COc1ccc(NC(C)C(=O)Nc2cc(C(F)(F)F)ccc2N2CCOCC2)c(OC)c1 (centres undefined)	0.8	0.8	9	0.8	-2	14
O=C(/C=C\c1ccco1)Nc1nc(-c2ccccc2)cs1	1	0.9	12	1	2	6
CCOc1ccc(-c2nn[nH]n2)cc1	1	1.1	275*	1.1	-2	8
CCOC(=O)CN(C(=O)CSc1nnc2c(n1)[nH]c1c(C)cc(C)cc12)c1ccccc1	0.8	0.9	257*	1	-14	7
O=C(Cn1c2c(c(-c3ccccc3)cc1=O)CCCC2)N1CCCCCC1	0.9	1	13	1	-12	6
CCOC(=O)c1cnn(-c2nc(CC)nc3sc4c(c23)CCC4)c1N	0.8	1	44	1	-26	12
COc1cc(/C=N/Nc2cccc(C)c2)cc(Br)c1O	0.8	1.7	16	2.4*	-9	9
CCOC(=O)N1CCC2(CC1)C(C#N)=C(N)Oc1c2c(C)nn1-c1cccc(Cl)c1	0.8	1.5	33	2*	-42	14
COc1ccc(-c2c(C(F)(F)F)oc3cc(OCC(=O)Nc4ccccc4C(F)(F)F)ccc3c2=O)cc1OC	0.8	1	14	0.9	31*	20
COc1ccc(/C(C)=N/OC/C(O)=C(\C#N)c2nc3ccccc3[nH]2)c(OC)c1	0.8	0.9	11	0.7	-17	6
Oc1c(Cl)cc(Cl)cc1C1=NNC(c2ccc(Cl)cc2)C1 (centres undefined)	1	1.8	11	2.6*	-41	7
CCN(CC(O)COc1ccc(OCC(O)CN(CC)C2CCCCC2)cc1)C1CCCCC1 (centres undefined)	.	.	19	.	-16	22
